Screens: PubChem BioAssay, Broad Institute
This is a sample that favours compounds with a hit; in the whole collection about 5.8% have one here.
GASC1 inh – KDM4C (human) demethylase inhibition; Q9H3R0; GST-KDM4C 2-372, H3K9me3 peptide, LANCE TR-FRET; inhibition, % at 12.5 µM; 96,000 compounds, 0.15% hits; AID 720574;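 active = mean replicate inhibition above about 25%, with at least 55% of replicates also reaching it, limit read from the data, passing the limit was not always enough; inconclusive = only one of those two conditions met; inactive = neither condition met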
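System: N-terminal GST-fused human GASC-1 (KDM4C) fragment, residues 2-372 / Amount: 10 nM GST-KDM4C in enzyme reaction / Also added: H3K9me3 peptide with Fe(II)/2OG / Times: 30 min demethylation and 1 h detection at room temperature / Signal: LANCE TR-FRET / Read-out basis: Fall in 671/618 emission ratio as inhibition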
IDH1 R132H inh – blocks human IDH1 R132H reductase activity | O75874 | diaphorase/resazurin fluorescence, 60 min | inhibition, % at 10 µM | 70,000 compounds, 0.18% hits; in the data active = inhibition above about 34%; inconclusive = no clear call, values can overlap the other calls; inactive = below about 11%;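 note: 0% = DMSO and 100% = no enzyme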
Target sequence (O75874 whole entry R132H): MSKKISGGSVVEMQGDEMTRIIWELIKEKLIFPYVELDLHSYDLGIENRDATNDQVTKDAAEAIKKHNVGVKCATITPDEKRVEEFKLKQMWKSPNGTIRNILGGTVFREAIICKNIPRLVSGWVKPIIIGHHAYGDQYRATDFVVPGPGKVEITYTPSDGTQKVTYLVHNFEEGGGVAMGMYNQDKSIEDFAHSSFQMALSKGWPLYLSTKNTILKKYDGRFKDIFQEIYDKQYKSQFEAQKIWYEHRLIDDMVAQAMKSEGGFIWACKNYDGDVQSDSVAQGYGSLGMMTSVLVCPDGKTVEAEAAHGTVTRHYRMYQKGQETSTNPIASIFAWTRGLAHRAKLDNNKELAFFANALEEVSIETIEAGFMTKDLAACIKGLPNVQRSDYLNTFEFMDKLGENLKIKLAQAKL
Pf Dd2 growth – inhibitors of Plasmodium falciparum Dd2 growth | P. falciparum Dd2 growth, SYBR Green, 72 h; active compounds read low | activity change, % at 10 µM | 94,000 compounds, 2.3% hits | AID 1159554; in the data active = activity change below about -80%; inconclusive = no clear call, values can overlap the other calls
T cruzi growth-1 – T. cruzi proliferation inhibition. T. cruzi beta-gal in NIH3T3, GalScreen luminescence, 90 h. inhibition, % at 8.34 µM. 77,000 compounds, 5.9% hits. AID 624255;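 active = mean inhibition above about 93%, with at least 55% of replicates each passing it, limit read from the data, passing the limit was not always enough; inconclusive = only one of those two conditions holds; inactive = neither condition holds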
T cruzi growth-2 – blocks T. cruzi growth in NIH3T3 host cells; shares compounds with T cruzi growth-1; T. cruzi beta-gal in NIH3T3, GalScreen luminescence, 90 h; 5,600 compounds, 72% hits; inhibition, % at 8.35 µM;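 active = mean replicate inhibition above about 95% and at least 55% of replicates individually reaching it, limit read from the data; inconclusive = only one of the two criteria is met; inactive = neither criterion is met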
T cruzi growth-3 – inhibitors of T. cruzi proliferation; shares compounds with T cruzi growth-1; inhibition, % at 2.09 µM; T. cruzi beta-gal in NIH3T3, GalScreen luminescence, 90 h; 5,600 compounds, 21% hits;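 active = mean inhibition above about 95%, with at least 55% of replicates also reaching it, limit read from the data; inconclusive = meets just one of the two conditions; inactive = meets neither condition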;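 note: plate controls were neutral control median for no effect and positive control median for full effect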
NIH3T3 tox – NIH/3T3 (mouse) viability loss; shares compounds with T cruzi growth-1; NIH/3T3 viability, CellTiter-Glo ATP luminescence, 90 h; cytotoxicity (signal decrease), % at 8.35 µM; 5,600 compounds, 14% hits;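 active = mean signal decrease across replicates above about 35% based on untreated-well scatter, with enough replicates individually passing, limit read from the data; inconclusive = no rule stated though some were filed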;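 note: 0% = median of neutral control wells and 100% = median of positive control wells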
NIH3T3 tox 2 – NIH/3T3 (mouse) viability loss; shares compounds with T cruzi growth-1; NIH/3T3 viability, CellTiter-Glo ATP luminescence, 90 h; inhibition, % at 24.9 µM; 5,600 compounds, 56% hits; AID 651744;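 active = mean loss of cell viability signal at or above a set limit, and enough replicates individually reaching it; inconclusive = meets only the mean limit or only the replicate share; inactive = meets neither condition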;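 note: 0% = median of neutral control wells and 100% = median of positive control wells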
* marks the source's active call; other numbers are inactive results; ? = inconclusive; · = no result given; ! = not confirmed by another sample.

SMILES	GASC1 inh	IDH1 R132H inh	Pf Dd2 growth	T cruzi growth-1	T cruzi growth-2	T cruzi growth-3	NIH3T3 tox	NIH3T3 tox 2
O=C(C1CCCC1)N1CCCCN2[C@H](CO)[C@H](c3ccc(-c4cccc(F)c4)cc3)[C@H]2C1	·	·	-30	118*	108*	75	8	102*
O=C(C[C@H]1C[C@@H]2c3cc(NC(=O)c4ccc5c(c4)OCO5)ccc3O[C@@H]2[C@H](CO)O1)NCc1ccc(Oc2ccccc2)cc1	-2	-1	-18	177*	99*	38	-15	45*
Cc1ccc(S(=O)(=O)N(C)C[C@@H]2OCCCC[C@H](C)Oc3ccc(NS(=O)(=O)c4ccc(Cl)cc4)cc3C(=O)N([C@@H](C)CO)C[C@H]2C)cc1	2	0	-27	106*	103*	71	-37	-10
COc1ccccc1S(=O)(=O)N1CC[C@@H]2[C@@H](CO)Nc3ccc(-c4ccccc4F)cc3[C@@H]21	-2	·	2	?	104*	86	24	41*
Cc1ccc(S(=O)(=O)Nc2ccc3c(c2)C(=O)N([C@@H](C)CO)C[C@@H](C)[C@@H](CN(C)S(=O)(=O)c2ccc(C)cc2)OCCCC[C@H](C)O3)cc1	0	·	-86*	99*	110*	84	-21	27*
COc1ccccc1S(=O)(=O)N1CC[C@@H]2[C@@H](CO)N(C)c3ccc(-c4cccc(C#N)c4)cc3[C@@H]21	2	·	-7	97*	106*	72	15	19
C[C@@H]1CN([C@H](C)CO)S(=O)(=O)c2ccc(/C=C/c3ccccc3)cc2O[C@@H]1CN(C)C(=O)c1ccc2c(c1)OCO2	0	1	-66	91	·	·	·	·
C[C@@H]1CN([C@@H](C)CO)C(=O)c2cc(NC(=O)Cc3cn(C)c4ccccc34)ccc2O[C@@H]1CN(C)Cc1ccc(Oc2ccccc2)cc1	16	0	-15	93*	96*	?	30	76*
C[C@@H]1CCCCO[C@H](CN(C)S(=O)(=O)c2ccc(Cl)cc2)[C@H](C)CN([C@@H](C)CO)C(=O)c2cc(NC(=O)Nc3ccc(C(F)(F)F)cc3)ccc2O1	6	3	-57	86	·	·	·	·
Cc1nn(C)cc1NC(=O)C[C@H]1CC[C@H]2[C@H](COc3ccc(NC(=O)C(C)C)cc3C(=O)N2C)O1	9	·	-24	49	·	·	·	·
C[C@H]1CCCCO[C@H](CN(C)Cc2ccc(C(F)(F)F)cc2)[C@@H](C)CN([C@@H](C)CO)C(=O)c2cc(NS(=O)(=O)c3ccccc3)ccc2O1	0	·	-36	?	91	97*	3	104*
N#C[C@H]1[C@H](c2ccc(C#Cc3ccccc3F)cc2)[C@@H](CO)N1C(=O)C1CCCCC1	-1	·	-51	87	·	·	·	·
C[C@H](CO)N1C[C@H](C)[C@@H](CN(C)C(=O)C2CCCCC2)Oc2cc(C3=CCCCC3)ccc2S1(=O)=O	-2	·	-26	113*	110*	48	5	105*
CO[C@H]1CN(C)C(=O)c2cc(NS(=O)(=O)c3cccc(C)c3)ccc2OC[C@@H](C)NC[C@@H]1C	1	0	-8	-9	·	·	·	·
COc1ccc2c3c(n(C)c2c1)[C@H](CO)N(Cc1ccc2c(c1)OCO2)CC31CCN(C(C)=O)CC1	0	·	-45	·	·	·	·	·
OC[C@@H]1[C@H](c2ccc(-c3ccccc3F)cc2)[C@@H]2CN(Cc3ccncc3)CCCCN12	4	·	12	?	107*	26	15	90*
O=C(Nc1ccccc1)N1CCCCN2[C@@H](CO)[C@@H](c3ccc(-c4ccccc4)cc3)[C@@H]2C1	0	·	-78	95	·	·	·	·
C[C@H]1CN([C@@H](C)CO)C(=O)c2cccc(NC(=O)C3CC3)c2O[C@@H]1CN(C)CC1CCCCC1	0	24	-36	66	·	·	·	·
COc1ccccc1C#Cc1ccc([C@H]2[C@@H](CO)N3CCCCN(C(=O)C4CCCC4)C[C@@H]23)cc1	·	·	5	118*	101*	105*	?	71*
C[C@@H](O)C#Cc1ccc([C@H]2[C@H](CO)N3CCCCN(C(=O)c4cccc(F)c4)C[C@@H]23)cc1	-1	·	-21	97*	107*	79	4	50*
C[C@@H]1CN([C@@H](C)CO)C(=O)c2cccc(NC(=O)c3cnccn3)c2O[C@@H]1CN(C)Cc1ccc(Cl)c(Cl)c1	1	·	-58	10	·	·	·	·
Cc1ccccc1S(=O)(=O)N1[C@H](C#N)[C@@H](c2ccc(-c3ccccc3)cc2)[C@@H]1CO	0	·	-2	67	·	·	·	·
COc1ccccc1-c1ccc2c(c1)O[C@@H](CN(C)C(=O)c1ccncc1)[C@@H](C)CN([C@@H](C)CO)S2(=O)=O	-1	4	-10	108*	96*	88	10	25*
C[C@@H]1CCCCO[C@H](CN(C)C(=O)C2CCCCC2)[C@@H](C)CN([C@H](C)CO)C(=O)c2cc(N(C)C)ccc2O1	2	0	-3	103*!	52	32	8	-9
COc1cccc(-c2ccc3c(c2)[C@@H]2[C@@H](CCN2C(=O)C2CCC2)[C@@H](CO)N3)c1	-1	·	-33	19	·	·	·	·
SMILES	GASC1 inh	IDH1 R132H inh	Pf Dd2 growth	T cruzi growth-1	T cruzi growth-2	T cruzi growth-3	NIH3T3 tox	NIH3T3 tox 2
C[C@@H]1CN([C@H](C)CO)C(=O)c2c(c3ccccc3n2C)-c2ccccc2CO[C@H]1CN(C)Cc1ccccc1C(F)(F)F	-10	·	-63	·	·	·	·	·
Cc1nnc(Sc2ccc(/C=N/NC(=O)c3ccccc3O)o2)n1C	·	0	·	·	·	·	·	·
C[C@H](CO)N1C[C@H](C)[C@H](CN(C)S(=O)(=O)c2ccc(Cl)cc2)OCCCC[C@H](C)Oc2ccc(N(C)C)cc2C1=O	-1	0	-58	100*	110*	47	3	12
O=C(C[C@@H]1CC[C@H]2[C@@H](COC[C@H](O)CN2S(=O)(=O)c2ccc(Oc3ccccc3)cc2)O1)Nc1ccccc1	0	·	-16	·	·	·	·	·
C[C@@H]1CCCCO[C@@H](CN(C)Cc2ccc(C(F)(F)F)cc2)[C@@H](C)CN([C@@H](C)CO)C(=O)c2cc(NC(=O)Nc3ccccc3)ccc2O1	0	0	19	75	·	·	·	·
CC(=O)N1[C@H](CO)[C@H](c2ccc(-c3ccc(F)cc3)cc2)[C@@H]1CNC(=O)C1CC1	-2	·	6	66	·	·	·	·
Cc1ccc(S(=O)(=O)Nc2ccc3c(c2)C(=O)N([C@H](C)CO)C[C@H](C)[C@H](CN(C)CC2CCCCC2)OCCCC[C@H](C)O3)cc1	4	0	-58	?	100*	94	8	102*
O=C(Nc1ccc(F)cc1)N1CCCCN2[C@H](CO)[C@H](c3ccc(C4=CCCCC4)cc3)[C@@H]2C1	0	·	-5	118*	107*	98*	1	63*
C[C@H](CO)N1C[C@H](C)[C@@H](CN(C)Cc2ccc(C(F)(F)F)cc2)OCCCC[C@H](C)Oc2ccc(NS(C)(=O)=O)cc2C1=O	0	0	-25	93*	109*	32	21	53*
